In brackets after ≈: the same amount, converted by molar mass. Activity calls are given as the source filed them. The calls are words filed in the database; no cut-off is given here.

One assay relates to Plasmodium falciparum 3D7. Kind of assay: Selectivity index, IC50 for african green monkey Vero cells to IC50 for Plasmodium falciparum 3D7.
Details: not given
Regarding `Clc1ccc2c(Nc3ccc(Nc4nc(NCCCN5CCOCC5)nc(Nc5ccccc5)n4)cc3)ccnc2c1`, the “Selectivity Index” value was found to be 154.29.
With `CCN1CCN(c2nc(Nc3ccc(Nc4ccnc5cc(Cl)ccc45)cc3)nc(N3CCCCC3)n2)CC1`, the “Selectivity Index” value was determined as 124.85.
On the same count and under the same terms, the value for `Clc1ccc2c(Nc3ccc(Nc4nc(NCCCN5CCOCC5)nc(N5CCCCC5)n4)cc3)ccnc2c1` was 170.18; that for `Cc1ccc(Nc2nc(NCCCN3CCOCC3)nc(Nc3ccc(Nc4ccnc5cc(Cl)ccc45)cc3)n2)cc1` was 610.98.

For the next assay, the system named is Plasmodium yoelii. Kind of assay: Antimalarial activity against chloroquine-resistant Plasmodium yoelii N-67 infected in Swiss mouse assessed as suppression of parasitaemia level at 25 mg/kg, ip qd for 4 days. The settings on record: route intraperitoneal. In kind it is functional. The essentials:
(§1)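 Swiss mice (22±2 g), groups of five, inoculated with 1×10^6 P. yoelii N-67 parasitized RBC on day 0; compounds as aqueous suspension with a few drops Tween 80, given intraperitoneally in 0.2 mL once daily days 0–3. Parasitemia from thin blood smears days 4–6, group mean % suppression vs untreated controls; survivors counted on day 28.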
Take `Clc1ccc2c(Nc3ccc(Nc4nc(NCCCN5CCOCC5)nc(Nc5ccccc5)n4)cc3)ccnc2c1`: the Activity worked out at 100%.
Same read-out and setting: then `CCN1CCN(c2nc(Nc3ccc(Nc4ccnc5cc(Cl)ccc45)cc3)nc(N3CCCCC3)n2)CC1`, with 100%; and `Clc1ccc2c(Nc3ccc(Nc4nc(NCCCN5CCOCC5)nc(N5CCCCC5)n4)cc3)ccnc2c1`, with 100%.

Another assay deals with Plasmodium yoelii. In words: Antimalarial activity against chloroquine-resistant Plasmodium yoelii N-67 infected in Swiss mouse assessed as mouse survival at 25 mg/kg, ip qd for 4 days. The assay is classed as functional, organism-based. On the set-up: dose 25 mg/kg.
Details: not given
The essentials: as §1
In the case of `Clc1ccc2c(Nc3ccc(Nc4nc(NCCCN5CCOCC5)nc(Nc5ccccc5)n4)cc3)ccnc2c1`, the result was inactive.
Turning to `CCN1CCN(c2nc(Nc3ccc(Nc4ccnc5cc(Cl)ccc45)cc3)nc(N3CCCCC3)n2)CC1`, the result was inactive.
Consider `Clc1ccc2c(Nc3ccc(Nc4nc(NCCCN5CCOCC5)nc(N5CCCCC5)n4)cc3)ccnc2c1`, for which the outcome was inactive.

Another assay concerns Plasmodium falciparum. In words: Antimalarial activity against chloroquine-sensitive Plasmodium falciparum 3D7 infected in erythrocytes after 72 hrs by syber green 1 assay. The settings on record: 3D7, 72 h.
By IC50 is commonly meant the concentration that gives 50% inhibition. The molecule `Clc1ccc2c(Nc3ccc(Nc4nc(NCCCN5CCOCC5)nc(Nc5ccccc5)n4)cc3)ccnc2c1` gave an IC50 of 3.01 nM.
`CCN1CCN(c2nc(Nc3ccc(Nc4ccnc5cc(Cl)ccc45)cc3)nc(N3CCCCC3)n2)CC1`: the IC50 was determined as 29.7 nM.
Still for that read-out and setting: the value for `Clc1ccc2c(Nc3ccc(Nc4nc(NCCCN5CCOCC5)nc(N5CCCCC5)n4)cc3)ccnc2c1` was 23.1 nM; that for `Cc1ccc(Nc2nc(NCCCN3CCOCC3)nc(Nc3ccc(Nc4ccnc5cc(Cl)ccc45)cc3)n2)cc1` was 7.03 nM.

The test system of another assay is Plasmodium yoelii. Kind of assay: Antimalarial activity against chloroquine-resistant Plasmodium yoelii N-67 infected in Swiss mouse assessed as suppression of parasitaemia level at 50 mg/kg, ip qd for 4 days. In kind it is functional. The conditions noted are these: route intraperitoneal. The method, boiled down: as §1
Regarding `Clc1ccc2c(Nc3ccc(Nc4nc(NCCCN5CCOCC5)nc(Nc5ccccc5)n4)cc3)ccnc2c1`, the Activity is given as 100%.
Regarding `CCN1CCN(c2nc(Nc3ccc(Nc4ccnc5cc(Cl)ccc45)cc3)nc(N3CCCCC3)n2)CC1`, the Activity is on record as 100%.
Still for that read-out and setting: the value for `Clc1ccc2c(Nc3ccc(Nc4nc(NCCCN5CCOCC5)nc(N5CCCCC5)n4)cc3)ccnc2c1` was 100%; that for `Cc1ccc(Nc2nc(NCCCN3CCOCC3)nc(Nc3ccc(Nc4ccnc5cc(Cl)ccc45)cc3)n2)cc1` was 100%.

For a further assay, the system named is Plasmodium yoelii. Kind of assay: Antimalarial activity against chloroquine-resistant Plasmodium yoelii N-67 infected in Swiss mouse assessed as mouse survival at 100 mg/kg, po qd for 4 days. The assay is classed as functional, organism-based.
Details: not given
On the set-up: dose 100 mg/kg. The method, boiled down: (§2)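 Swiss mice (22±2 g), groups of five, inoculated with 1×10^6 P. yoelii N-67 parasitized RBC on day 0; compounds as aqueous suspension with a few drops Tween 80, given orally in 0.1 mL once daily days 0–3. Parasitemia from thin blood smears days 4–6, group mean % suppression vs untreated controls; survivors counted on day 28.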
On to `Clc1ccc2c(Nc3ccc(Nc4nc(NCCCN5CCOCC5)nc(Nc5ccccc5)n4)cc3)ccnc2c1`, for which the outcome was inactive.
As for `CCN1CCN(c2nc(Nc3ccc(Nc4ccnc5cc(Cl)ccc45)cc3)nc(N3CCCCC3)n2)CC1`, the result was Active.
Consider `Clc1ccc2c(Nc3ccc(Nc4nc(NCCCN5CCOCC5)nc(N5CCCCC5)n4)cc3)ccnc2c1`, for which the result was Active.

In the next assay the test system is Plasmodium yoelii. In words: Antimalarial activity against chloroquine-resistant Plasmodium yoelii N-67 infected in Swiss mouse assessed as mouse survival at 50 mg/kg, ip qd for 4 days. The assay is classed as functional, organism-based. On the set-up: dose 50 mg/kg.
Details: not given
The method, boiled down:
as §1
For `Clc1ccc2c(Nc3ccc(Nc4nc(NCCCN5CCOCC5)nc(Nc5ccccc5)n4)cc3)ccnc2c1`, the result was Active.
Turning to `CCN1CCN(c2nc(Nc3ccc(Nc4ccnc5cc(Cl)ccc45)cc3)nc(N3CCCCC3)n2)CC1`, the outcome was Active.
On to `Clc1ccc2c(Nc3ccc(Nc4nc(NCCCN5CCOCC5)nc(N5CCCCC5)n4)cc3)ccnc2c1`, for which the result was Active.
As for `Cc1ccc(Nc2nc(NCCCN3CCOCC3)nc(Nc3ccc(Nc4ccnc5cc(Cl)ccc45)cc3)n2)cc1`, the result was inactive.

Another assay deals with Plasmodium yoelii. In words: Antimalarial activity against chloroquine-resistant Plasmodium yoelii N-67 infected in Swiss mouse assessed as suppression of parasitaemia level at 100 mg/kg, po qd for 4 days. In kind it is functional.
Details: not given
The method, boiled down: as §2
Regarding `Clc1ccc2c(Nc3ccc(Nc4nc(NCCCN5CCOCC5)nc(Nc5ccccc5)n4)cc3)ccnc2c1`, the Activity came to 100%.
Regarding `CCN1CCN(c2nc(Nc3ccc(Nc4ccnc5cc(Cl)ccc45)cc3)nc(N3CCCCC3)n2)CC1`, the Activity is reported as 100%.
As to `Clc1ccc2c(Nc3ccc(Nc4nc(NCCCN5CCOCC5)nc(N5CCCCC5)n4)cc3)ccnc2c1`, the Activity stood at 100%.

The subject of another assay is Plasmodium yoelii. In words: Antimalarial activity against chloroquine-resistant Plasmodium yoelii N-67 infected in Swiss mouse assessed as mouse survival at 50 mg/kg, po qd for 4 days. On the set-up: dose 50 mg/kg.
Details: not given
The assay is classed as functional, organism-based. The method, boiled down: as §2
With `CCN1CCN(c2nc(Nc3ccc(Nc4ccnc5cc(Cl)ccc45)cc3)nc(N3CCCCC3)n2)CC1`, the result was inactive.
`Clc1ccc2c(Nc3ccc(Nc4nc(NCCCN5CCOCC5)nc(N5CCCCC5)n4)cc3)ccnc2c1`: the result was inactive.

The subject of another assay is Plasmodium yoelii. In words: Antimalarial activity against chloroquine-resistant Plasmodium yoelii N-67 infected in Swiss mouse assessed as suppression of parasitaemia level at 50 mg/kg, po qd for 4 days.
Details: not given
The assay is classed as functional. The essentials: as §2
As to `CCN1CCN(c2nc(Nc3ccc(Nc4ccnc5cc(Cl)ccc45)cc3)nc(N3CCCCC3)n2)CC1`, the Activity is reported as 100%.
As to `Clc1ccc2c(Nc3ccc(Nc4nc(NCCCN5CCOCC5)nc(N5CCCCC5)n4)cc3)ccnc2c1`, the Activity came to 100%.

Tested on in a further assay: not listed separately
In words: Inhibition of beta-hematin formation after 16 hrs. In kind it is functional.
Details: not given
The method, boiled down:
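Plasma came from male Swiss mice (15–20 g) infected with 1 × 10⁵ infected RBCs. Blood was drawn at 50% parasitemia by cardiac puncture into 2.0% citrate and spun at 4 °C. Hemin substrate ([…]) and compound were incubated in 100 mM acetate buffer, pH 5.1, at 37 °C for 16 h with shaking. The pellet was washed in SDS buffers. IC50 was the mean of three experiments in triplicate.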
The molecule `Clc1ccc2c(Nc3ccc(Nc4nc(NCCCN5CCOCC5)nc(Nc5ccccc5)n4)cc3)ccnc2c1` gave an IC50 of 2.98 µg/mL (≈ 5.12 µM).
Consider `CCN1CCN(c2nc(Nc3ccc(Nc4ccnc5cc(Cl)ccc45)cc3)nc(N3CCCCC3)n2)CC1`, for which it took 2.79 µg/mL (≈ 5.13 µM) to reach half-maximal inhibition (IC50).
`Clc1ccc2c(Nc3ccc(Nc4nc(NCCCN5CCOCC5)nc(N5CCCCC5)n4)cc3)ccnc2c1` registered an IC50 of 2.71 µg/mL (≈ 4.72 µM).
As for `Cc1ccc(Nc2nc(NCCCN3CCOCC3)nc(Nc3ccc(Nc4ccnc5cc(Cl)ccc45)cc3)n2)cc1`, the IC50 was determined as 2.85 µg/mL (≈ 4.78 µM).

These data come from ChEMBL document CHEMBL1667763, “4-anilinoquinoline triazines: a novel class of hybrid antimalarial agents” (Eur J Med Chem, 2011).
